Assay [1] is described as follows: Cytotoxicity against human MDA231 cells […] by MTT assay. In kind it is functional, cell-based. Particulars: MDA-MB-231. Summed up:
(§1)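 MTT metabolic assay. Cells were exposed to compound continuously starting 18 h after setup, and survival was read at 96 h. IC50 is the concentration giving 50% growth inhibition relative to untreated cells. Values are means of three independent determinations.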
Background: Formazan colour is commonly taken as a measure of viable cells.

The test system of another assay is MCF7. Briefly: Cytotoxicity against human MCF7 cells […] by MTT assay. In kind it is functional, cell-based. The essentials:
as §1

Another assay concerns PC-3. Briefly: Cytotoxicity against human PC3 cells after 18 hrs by MTT assay. The assay is classed as functional, cell-based. Particulars: PC-3, 96 h, in the assay text read “after 96 hrs” for “after 18 hrs”. The essentials: as §1
Assay [2] relates to MDA-MB-231. Description: Induction of apoptosis in human MDA231 cells at 20 uM by annexin-V/7-AAD staining-based fluorescence assay. In kind it is functional. Summed up: (§2)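 MDA-231 breast carcinoma cells were exposed to test compounds at 10, 20 or 50 µM, or to paclitaxel as reference at 10 or 50 nM. Results are expressed as percent apoptotic cells.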
The subject of assay [3] is MDA-MB-231. Briefly: Induction of necrosis in human MDA231 cells at 50 uM by annexin-V/7-AAD staining-based fluorescence assay. In kind it is functional, cell-based.
Assay [4] relates to MDA-MB-231. Description: Induction of apoptosis in human MDA231 cells by annexin-V/7-AAD staining-based fluorescence assay. The assay is classed as functional, cell-based.
The test system of assay [5] is MDA-MB-231. Briefly: Induction of apoptosis in human MDA231 cells at 50 uM by annexin-V/7-AAD staining-based fluorescence assay. In kind it is functional. Summed up: as §2
In assay [6] the target is Aurora kinase B (Homo sapiens) (UniProt Q96GD4). Briefly: Inhibition of human recombinant Aurora B at 10 uM after 4 hrs by Kinase-Glo luminescent assay. The essentials: (§3)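 Full-length human recombinant kinases were incubated in kinase buffer containing ATP and poly(Glu:Tyr) substrate, with or without compound at 10 µM final, for 4 h at room temperature. Remaining ATP was quantified by Kinase-Glo luminescence.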
(In general: In Kinase-Glo more light means more ATP remaining.)

Assay [7] has as its target Epidermal growth factor receptor (Homo sapiens) (UniProt P00533). Briefly: Inhibition of human recombinant EGFR at 10 uM after 4 hrs by Kinase-Glo luminescent assay. The essentials: as §3
In assay [8] the target is Dual specificity mitogen-activated protein kinase kinase 1 (Homo sapiens) (UniProt Q02750). Description: Inhibition of human recombinant MEK1 at 10 uM after 4 hrs by Kinase-Glo luminescent assay. The essentials:
as §3

Assay [9] addresses Focal adhesion kinase 1 (Homo sapiens) (UniProt Q05397). Description: Inhibition of human recombinant FAK at 10 uM after 4 hrs by Kinase-Glo luminescent assay. The essentials:
as §3

For assay [10], the target named is Proto-oncogene tyrosine-protein kinase Src (Homo sapiens) (UniProt P12931). Description: Inhibition of human recombinant Src at 10 uM after 4 hrs by Kinase-Glo luminescent assay. Summed up: as §3
The test system of assay [11] is MDA-MB-231. Description: Induction of apoptosis in human MDA231 cells at 10 nM by annexin-V/7-AAD staining-based fluorescence assay. The assay is classed as functional. Summed up: as §2
Assay [12] concerns MDA-MB-231. Briefly: Induction of apoptosis in human MDA231 cells at 50 nM by annexin-V/7-AAD staining-based fluorescence assay. The assay is classed as functional. Summed up: as §2

In general, IC50 refers to the midpoint of a concentration-inhibition curve. A higher IC50 goes with a need for much substance. The inhibition is the drop in the measured response relative to a control, in per cent.

Calls of active or inactive are those of the source. The rule behind the calls is not given here.

Sequence of Focal adhesion kinase 1 (Homo sapiens) (Q05397 2-1052 limits assumed): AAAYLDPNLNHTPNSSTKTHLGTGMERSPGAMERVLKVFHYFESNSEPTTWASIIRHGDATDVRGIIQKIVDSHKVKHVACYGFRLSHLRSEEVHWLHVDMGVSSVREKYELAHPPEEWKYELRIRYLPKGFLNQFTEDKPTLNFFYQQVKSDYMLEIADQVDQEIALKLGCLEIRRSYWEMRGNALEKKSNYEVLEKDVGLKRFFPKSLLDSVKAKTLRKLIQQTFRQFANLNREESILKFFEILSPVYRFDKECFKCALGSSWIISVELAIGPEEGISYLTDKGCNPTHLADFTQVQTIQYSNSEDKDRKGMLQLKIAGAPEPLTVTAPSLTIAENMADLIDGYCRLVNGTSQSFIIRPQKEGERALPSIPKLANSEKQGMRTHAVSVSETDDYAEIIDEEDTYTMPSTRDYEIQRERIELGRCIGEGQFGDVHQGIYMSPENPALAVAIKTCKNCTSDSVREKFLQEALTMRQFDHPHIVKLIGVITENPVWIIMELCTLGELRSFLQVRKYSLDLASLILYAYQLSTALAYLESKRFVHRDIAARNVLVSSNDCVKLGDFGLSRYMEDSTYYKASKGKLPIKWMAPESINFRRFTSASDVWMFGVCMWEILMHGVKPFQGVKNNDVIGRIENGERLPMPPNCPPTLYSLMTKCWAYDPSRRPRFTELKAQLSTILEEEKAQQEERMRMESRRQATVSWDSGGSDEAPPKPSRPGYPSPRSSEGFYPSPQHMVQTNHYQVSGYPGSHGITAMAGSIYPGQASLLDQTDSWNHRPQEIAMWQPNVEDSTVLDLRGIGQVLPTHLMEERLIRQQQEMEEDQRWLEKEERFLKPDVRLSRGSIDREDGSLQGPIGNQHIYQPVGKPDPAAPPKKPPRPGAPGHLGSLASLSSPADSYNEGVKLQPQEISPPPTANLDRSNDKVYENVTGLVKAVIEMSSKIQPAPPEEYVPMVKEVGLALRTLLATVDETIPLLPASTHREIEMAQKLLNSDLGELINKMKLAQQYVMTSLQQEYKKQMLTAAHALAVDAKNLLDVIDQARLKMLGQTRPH
Sequence of Dual specificity mitogen-activated protein kinase kinase 1 (Homo sapiens) (Q02750 whole entry): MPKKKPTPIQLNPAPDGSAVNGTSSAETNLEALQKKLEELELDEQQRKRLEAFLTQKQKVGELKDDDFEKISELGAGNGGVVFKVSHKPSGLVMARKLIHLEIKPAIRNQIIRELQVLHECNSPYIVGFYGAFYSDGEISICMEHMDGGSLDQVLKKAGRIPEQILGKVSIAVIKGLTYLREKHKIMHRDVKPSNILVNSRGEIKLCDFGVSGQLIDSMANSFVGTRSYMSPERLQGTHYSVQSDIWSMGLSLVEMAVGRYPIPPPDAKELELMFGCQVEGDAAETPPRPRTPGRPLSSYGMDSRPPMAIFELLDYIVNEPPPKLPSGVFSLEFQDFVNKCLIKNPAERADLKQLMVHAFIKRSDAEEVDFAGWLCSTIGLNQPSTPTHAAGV
Sequence of Aurora kinase B (Homo sapiens) (Q96GD4 whole entry): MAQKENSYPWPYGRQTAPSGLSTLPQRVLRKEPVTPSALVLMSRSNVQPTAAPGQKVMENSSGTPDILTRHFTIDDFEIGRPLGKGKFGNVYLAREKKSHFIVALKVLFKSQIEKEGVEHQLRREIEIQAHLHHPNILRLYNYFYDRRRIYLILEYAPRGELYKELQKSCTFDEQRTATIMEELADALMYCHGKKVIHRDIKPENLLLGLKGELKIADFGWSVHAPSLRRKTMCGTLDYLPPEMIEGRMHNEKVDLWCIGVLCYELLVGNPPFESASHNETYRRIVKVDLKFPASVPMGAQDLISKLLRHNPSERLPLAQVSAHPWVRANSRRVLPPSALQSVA
Sequence of Epidermal growth factor receptor (Homo sapiens) (P00533 whole entry): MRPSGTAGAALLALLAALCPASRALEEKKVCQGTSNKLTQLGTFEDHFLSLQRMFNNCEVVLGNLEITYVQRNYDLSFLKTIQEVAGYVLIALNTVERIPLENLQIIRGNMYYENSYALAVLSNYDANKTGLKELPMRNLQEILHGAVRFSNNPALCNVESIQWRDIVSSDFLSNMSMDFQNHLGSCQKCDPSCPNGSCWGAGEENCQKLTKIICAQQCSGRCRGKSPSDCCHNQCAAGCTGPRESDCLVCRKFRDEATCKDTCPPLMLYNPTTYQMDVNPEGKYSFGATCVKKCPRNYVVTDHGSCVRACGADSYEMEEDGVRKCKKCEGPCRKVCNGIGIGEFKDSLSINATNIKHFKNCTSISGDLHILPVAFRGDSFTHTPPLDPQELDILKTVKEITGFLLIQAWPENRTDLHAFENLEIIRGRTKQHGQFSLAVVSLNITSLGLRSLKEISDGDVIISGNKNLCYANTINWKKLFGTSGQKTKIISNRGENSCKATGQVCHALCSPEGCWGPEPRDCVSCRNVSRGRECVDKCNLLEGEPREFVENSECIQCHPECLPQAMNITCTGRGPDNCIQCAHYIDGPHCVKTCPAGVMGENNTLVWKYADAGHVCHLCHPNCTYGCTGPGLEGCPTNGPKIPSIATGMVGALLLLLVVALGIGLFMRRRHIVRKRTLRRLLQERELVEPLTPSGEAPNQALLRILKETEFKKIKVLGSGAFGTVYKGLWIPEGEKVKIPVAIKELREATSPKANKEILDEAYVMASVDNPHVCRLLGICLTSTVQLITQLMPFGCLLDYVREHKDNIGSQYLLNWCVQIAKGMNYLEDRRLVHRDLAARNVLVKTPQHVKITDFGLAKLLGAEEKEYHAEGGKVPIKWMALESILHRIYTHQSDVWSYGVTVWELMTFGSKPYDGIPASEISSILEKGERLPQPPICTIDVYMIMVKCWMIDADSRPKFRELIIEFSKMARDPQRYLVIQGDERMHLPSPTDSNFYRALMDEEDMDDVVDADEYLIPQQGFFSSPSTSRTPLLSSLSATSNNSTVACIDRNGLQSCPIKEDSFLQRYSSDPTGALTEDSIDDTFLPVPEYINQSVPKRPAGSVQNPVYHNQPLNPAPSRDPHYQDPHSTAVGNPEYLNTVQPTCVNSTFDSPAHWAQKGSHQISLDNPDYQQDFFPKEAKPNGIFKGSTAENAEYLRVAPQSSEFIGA
Sequence of Proto-oncogene tyrosine-protein kinase Src (Homo sapiens) (P12931 2-536 limits assumed): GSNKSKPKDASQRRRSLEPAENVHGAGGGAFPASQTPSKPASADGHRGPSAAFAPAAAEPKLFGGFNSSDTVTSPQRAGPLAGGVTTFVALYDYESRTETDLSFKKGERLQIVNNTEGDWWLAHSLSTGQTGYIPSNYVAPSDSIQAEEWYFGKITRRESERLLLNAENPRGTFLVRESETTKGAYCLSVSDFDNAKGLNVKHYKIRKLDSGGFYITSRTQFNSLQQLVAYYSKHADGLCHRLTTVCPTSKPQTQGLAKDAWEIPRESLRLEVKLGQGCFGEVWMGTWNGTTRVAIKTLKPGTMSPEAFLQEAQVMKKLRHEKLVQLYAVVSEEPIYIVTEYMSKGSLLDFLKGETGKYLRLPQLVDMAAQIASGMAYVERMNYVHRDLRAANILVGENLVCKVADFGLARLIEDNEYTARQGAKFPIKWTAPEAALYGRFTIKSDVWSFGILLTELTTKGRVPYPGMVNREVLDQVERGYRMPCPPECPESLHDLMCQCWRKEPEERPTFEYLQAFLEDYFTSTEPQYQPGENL

As to `COC(=O)c1cc2c([nH]c3ccc(O)cc32)c(C(=O)c2c[nH]c3ccccc23)n1`, in assay [1], the IC50 stood at 3.16 µM.

`NCCCCNC(=O)c1cc2c([nH]c3ccccc32)c(C(=O)c2c[nH]c3ccccc23)n1`: the IC50 in assay [1] came to 3.04 µM.

For `O=C(O)c1cc2c([nH]c3ccccc32)c(C(=O)c2c[nH]c3ccccc23)n1`, the IC50 in the assay with MCF7 is 23.4 µM; in assay [1] it was 24.8 µM; in the assay with PC-3, 16.9 µM. The Activity with MDA-MB-231 [2] was 4.89%; with MDA-MB-231 [4] it was “Dose-dependent effect”; with MDA-MB-231 [5], 17.68%. Further, in the assay on MDA-MB-231 [3], the outcome was Active.

For the molecule `CN(C)CCNC(=O)c1cc2c([nH]c3ccccc32)c(C(=O)c2c[nH]c3ccccc23)n1`, it took 3.56 µM to reach half-maximal inhibition in assay [1] (IC50).

As for `O=C(c1c[nH]c2ccccc12)c1nccc2c1[nH]c1ccc(O)cc12`, the IC50 with MCF7 was 12.9 µM; in assay [1], 6.35 µM; in the assay on PC-3 it was 16.4 µM. Moreover, the Activity with MDA-MB-231 [2] is 11.16%; with MDA-MB-231 [4] it was “Dose-dependent effect”; in the assay on MDA-MB-231 [5] it was 41%. The inhibition was found to be 10% in [6]; 9% in [7]; 11% in assay [8]; 11% in [9]; 8% in assay [10]. In addition, in the assay on MDA-MB-231 [3], the result was Active.

For the molecule `O=C(c1c[nH]c2ccc(Br)cc12)c1nccc2c1[nH]c1ccccc12`, the IC50 is 60.9 µM in the assay on MCF7, > 100 µM in assay [1] and > 100 µM in the assay with PC-3.

As to `CNCCNC(=O)c1cc2c([nH]c3ccccc32)c(C(=O)c2c[nH]c3ccccc23)n1`, the IC50 in assay [1] was 3.98 µM.

Molecule `NCCNC(=O)c1cc2c([nH]c3ccc(O)cc32)c(C(=O)c2c[nH]c3ccccc23)n1` yielded an IC50 in assay [1] of 15.8 µM.

In turn, `NCCCCNC(=O)c1cc2c([nH]c3ccc(O)cc32)c(C(=O)c2c[nH]c3ccccc23)n1` gave an IC50 in assay [1] of 8.7 µM.

`COc1ccc2[nH]cc(C(=O)c3nc(C(=O)O)cc4c3[nH]c3ccccc34)c2c1`: the results for the IC50 (in the assay on MCF7; in [1]; in the assay on PC-3) were 3.4 µM, 12.1 µM and 32.3 µM, respectively.

As for `CN(C)CCCNC(=O)c1cc2c([nH]c3ccccc32)c(C(=O)c2c[nH]c3ccccc23)n1`, in assay [1], the IC50 came to 6.02 µM.

On to `O=C(c1c[nH]c2ccc([N+](=O)[O-])cc12)c1nccc2c1[nH]c1ccc(O)cc12`, for which the IC50 (with MCF7; in [1]; in the assay with PC-3) was > 100 µM in each case.

On to `NCCCNC(=O)c1cc2c([nH]c3ccccc32)c(C(=O)c2c[nH]c3ccccc23)n1`, for which, in assay [1], the IC50 was 2.48 µM.

Turning to `CNCCNC(=O)c1cc2c([nH]c3ccc(O)cc32)c(C(=O)c2c[nH]c3ccccc23)n1`, the IC50 in assay [1] is 4.36 µM. This IC50 is about 1.8-fold higher than that of the molecule before.

For the molecule `O=C(c1c[nH]c2ccc(Br)cc12)c1nccc2c1[nH]c1ccc(O)cc12`, the IC50 (in the assay with MCF7; in assay [1]; with PC-3) was > 100 µM throughout.

`COc1ccc2[nH]cc(C(=O)c3nccc4c3[nH]c3ccccc34)c2c1`: the IC50 with MCF7 worked out at 6.94 µM; in assay [1], 18.8 µM; in the assay on PC-3, 49.9 µM.

In assay [1], `COC(=O)c1cc2c([nH]c3ccccc32)c(C(=O)c2c[nH]c3ccccc23)n1` gave an IC50 of 12.6 µM.

For `O=C(c1c[nH]c2ccc([N+](=O)[O-])cc12)c1nccc2c1[nH]c1ccccc12`, the IC50 was > 100 µM with MCF7, > 100 µM in assay [1] and 38.8 µM with PC-3.

Regarding `CN(C)CCNC(=O)c1cc2c([nH]c3ccc(O)cc32)c(C(=O)c2c[nH]c3ccccc23)n1`, 1.33 µM corresponded to half-maximal inhibition in assay [1] (IC50).

Consider `CC(=O)O[C@H]1C(=O)[C@@]2(C)[C@H]([C@H](OC(=O)c3ccccc3)[C@]3(O)C[C@H](OC(=O)[C@H](O)[C@@H](NC(=O)c4ccccc4)c4ccccc4)C(C)=C1C3(C)C)[C@]1(OC(C)=O)CO[C@@H]1C[C@@H]2O` [PACLITAXEL], for which the Activity with MDA-MB-231 [11] came to 11.93%; in the assay with MDA-MB-231 [12], 17.23%.

In the case of `NCCNC(=O)c1cc2c([nH]c3ccccc32)c(C(=O)c2c[nH]c3ccccc23)n1`, half-maximal inhibition in assay [1] (IC50) required 12.6 µM.

`O=C(O)c1cc2c([nH]c3ccc(O)cc32)c(C(=O)c2c[nH]c3ccccc23)n1`: the IC50 with MCF7 is 79 µM; in [1] it was 42 µM; with PC-3, 57.9 µM.

As for `O=C(c1c[nH]c2ccccc12)c1nccc2c1[nH]c1ccccc12`, the IC50 is > 100 µM with MCF7, > 100 µM in [1] and 55.1 µM in the assay with PC-3.

`CN(C)CCCNC(=O)c1cc2c([nH]c3ccc(O)cc32)c(C(=O)c2c[nH]c3ccccc23)n1` showed an IC50 in assay [1] of 2.51 µM.

For `COc1ccc2[nH]cc(C(=O)c3nccc4c3[nH]c3ccc(O)cc34)c2c1`, the IC50 was > 100 µM in the assay on MCF7, 44.5 µM in [1] and > 100 µM with PC-3.

The values above are taken from ChEMBL document CHEMBL1909554, “Total synthesis and bioactivity of the marine alkaloid pityriacitrin and some of its derivatives” (Eur J Med Chem, 2011).
